# Source: ChEMBL document CHEMBL4017499, “The Discovery of Novel Antimalarial Aminoxadiazoles as a Promising Nonendoperoxide Scaffold” (J Med Chem, 2017)
# The source made the active and inactive calls. The rule behind the calls is not given here.
# How the values were obtained:
# Plasmodium falciparum [1] = experiment: Antiplasmodial activity against Plasmodium falciparum 3D7A infected in red blood cells preincubated for 24 hrs followed by [3H]-hypoxanthine addition measured after 24 hrs by scintillation counting; type: functional, cell-based
# In short: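 Whole-cell growth assay on sensitive P. falciparum strain 3D7A by [3H]hypoxanthine incorporation; two or three independent biological replicates per value.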
# Plasma [2] = experiment: Drug level in Swiss CD1 mouse plasma treated with 5-(3-(Pyridin-3-yl)-5-(trifluoromethyl)phenyl)-N-(4-(pyrrolidin-1-ylmethyl)phenyl)-1,3,4-oxadiazol-2-amine at 500 mg/kg, po by HPLC analysis; type: ADME, organism-based; settings: in vivo
# In short: (§1)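 Mice given high oral doses (250/300 and 500 mg/kg); plasma analysed by HPLC for parent compound and breakdown products, expressed as percentage levels.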
# Plasma [3] = experiment: Drug level in Swiss CD1 mouse plasma treated with 5-([3,4'-Bipyridin]-2'-yl)-N-(4-(pyrrolidin-1-ylmethyl)phenyl)-1,3,4-oxadiazol-2-amine at 500 mg/kg, po by HPLC analysis; type: ADME, organism-based; settings: in vivo; in short: as §1
# Liver = experiment: Intrinsic clearance in human liver microsomes at 0.5 uM up to 45 mins in presence of NADPH by HPLC-MS/MS analysis; type: ADME, microsome; settings: 0.75 h
# Plasmodium falciparum [4] = experiment: Antimalarial activity against Plasmodium falciparum 3D7 0087/N9 infected in po dosed SCID mouse assessed as reduction in parasitemia administered 3 days post infection dosed once a day for four consecutive days measured after 7 days; type: functional; settings: 3D7 0087/N9, po
# In short: (§2)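 SCID mice engrafted with human parasite P. falciparum Pf 3D70087/N9; oral dosing started 3 days after infection, once daily for four consecutive days; parasitemia compared with untreated controls.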
# [5] = Oral bioavailability in CD1 mouse at 10 mg/kg measured up to 24 hrs post dose by LC-MS/MS analysis; type: ADME, organism-based; settings: in vivo
# In short: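 Oral bioavailability in mouse after a single oral dose of 10 mg/kg.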
# Mus musculus = experiment: Clearance in CD1 mouse at 1 mg/kg, iv measured up to 24 hrs post dose by LC-MS/MS analysis; type: ADME, organism-based; settings: mouse, in vivo, 24 h
# In short: (§3)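 Pharmacokinetics in mouse after a single intravenous dose of 1 mg/kg.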
# [6] = Half life in CD1 mouse at 1 mg/kg, iv measured up to 24 hrs post dose by LC-MS/MS analysis; type: ADME, organism-based; settings: in vivo; in short: as §3
# Plasmodium falciparum [7] = experiment: Antimalarial activity against Plasmodium falciparum 3D7 0087/N9 infected in po dosed mouse assessed as average daily exposure in whole blood required to reduce parasitemia administered 3 days post infection dosed once a day for four consecutive days measured 7 days post dose; type: functional, organism-based
# [8] = Chemical stability in SGF media at pH 1.6 after 14 hrs; type: physicochemical; settings: simulated gi fluid, pH 1.6, 14 h
# In short: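 Stability in simulated gastric fluid at pH 1.6, held at 37 °C for up to 24 h; checked for degradation products.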
# [9] = Lipophilicity, log D of compound at pH 7.4 by chromatographic method; type: physicochemical; settings: buffer
# Plasma [10] = experiment: Drug metabolism in Swiss CD1 mouse assessed as 2-(3-(Pyridin-3-yl)-5-(trifluoromethyl)benzoyl)-N-(4-(pyrrolidin-1-ylmethyl)phenyl)hydrazinecarboxamide in plasma at 300 to 500 mg/kg, po by HPLC analysis; type: ADME, organism-based; settings: in vivo; in short: as §1
# [11] = Solubility of the compound in fasted state stimulated intestinal fluid at pH 6.5 by HPLC analysis; type: physicochemical; settings: fasted state simulated intestinal fluid
# In short: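 Solubility measured in fasted state simulated intestinal fluid, pH 6.5.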
# Plasmodium falciparum [12] = experiment: Antimalarial activity against Plasmodium falciparum 3D7 0087/N9 infected in SCID mouse assessed as reduction in parasitemia at 50 mg/kg, po administered 3 days post infection dosed once a day for four consecutive days measured 2 days; type: functional, organism-based; in short: as §2
compound,measurement,setting,value
CN1CCc2ccc(Nc3nnc(-c4ccnc(-c5cccnc5)c4)o3)cc2C1,IC50,Plasmodium falciparum [1],70 nM
O=C(O)c1cc(-c2cccnc2)cc(C(F)(F)F)c1,Drug metabolism,Plasma [2],Metabolite_Detected
O=C(NNC(=O)c1cc(-c2cccnc2)ccn1)Nc1ccc(CN2CCCC2)cc1,Drug metabolism,Plasma [3],Metabolite_Detected
CN1CCc2ccc(Nc3nnc(-c4cccc(-c5cccnc5)n4)o3)cc2C1,IC50,Plasmodium falciparum [1],1900 nM
FC(F)(F)c1cccc(Nc2nnc(-c3cccc(-c4cccnc4)c3)o2)c1,IC50,Plasmodium falciparum [1],690 nM
same,intrinsic clearance,Liver,3.3 mL/min/g
CN1CCc2ncc(Nc3nnc(-c4cccc(-c5cccnc5)c4)o3)cc2C1,IC50,Plasmodium falciparum [1],20 nM
CN1CCc2ccc(Nc3nnc(-c4cncc(-c5cccnc5)c4)o3)cc2C1,IC50,Plasmodium falciparum [1],30 nM
same,intrinsic clearance,Liver,1.45 mL/min/g
CN1CCc2ccc(Nc3nnc(-c4cc(-c5cccnc5)ccc4F)o3)cc2C1,IC50,Plasmodium falciparum [1],50 nM
same,intrinsic clearance,Liver,2.9 mL/min/g
FC(F)(F)c1cc(-c2cccnc2)cc(-c2nnc(Nc3ccc(CN4CCCC4)cc3)o2)c1,ED90,Plasmodium falciparum [4],< 20 mg/kg
same,IC50,Plasmodium falciparum [1],30 nM
same,bioavailability,[5],89%
same,clearance,Mus musculus,19.5 mL/min/kg
same,half-life,[6],84 min
same,AUCED90,Plasmodium falciparum [7],< 6.1 µg.hr/ml/day
same,Stability,[8],Unstable
same,chromatographic logD,[9],3.3
same,Drug metabolism,Plasma [10],Metabolite_Detected
CN1CCc2ccc(Nc3nnc(-c4cc(-c5cccnc5)ccn4)o3)cc2C1,ED90,Plasmodium falciparum [4],33.8 mg/kg
same,IC50,Plasmodium falciparum [1],200 nM
same,solubility,[11],390 µg/mL
same,AUCED90,Plasmodium falciparum [7],1.4 µg.hr/ml/day
same,intrinsic clearance,Liver,< 0.5 mL/min/g
CN(C)Cc1ccc(Nc2nnc(-c3cc(-c4cccnc4)cc(C(F)(F)F)c3)o2)cc1,ED90,Plasmodium falciparum [4],< 20 mg/kg
same,IC50,Plasmodium falciparum [1],30 nM
same,bioavailability,[5],100%
same,clearance,Mus musculus,76.9 mL/min/kg
same,half-life,[6],17.4 min
same,solubility,[11],57 µg/mL
same,AUCED90,Plasmodium falciparum [7],< 2.5 µg.hr/ml/day
same,Activity,Plasmodium falciparum [12],Active
same,chromatographic logD,[9],3.2 to 3.3
CN1Cc2ccc(Nc3nnc(-c4cccc(-c5cccnc5)c4)o3)cc2C1,IC50,Plasmodium falciparum [1],70 nM
same,intrinsic clearance,Liver,5.1 mL/min/g
c1ccc(Nc2nnc(-c3cccc(-c4cccnc4)c3)o2)cc1,IC50,Plasmodium falciparum [1],1700 nM
same,intrinsic clearance,Liver,1.8 mL/min/g
CN(C)Cc1ccc(Nc2nnc(-c3cccc(-c4cccnc4)c3)o2)cc1,IC50,Plasmodium falciparum [1],30 nM
